Laboratory results reported in ChEMBL document CHEMBL2169781, “Discovery and biological evaluation of a novel class of dual microsomal prostaglandin E2 synthase-1/5-lipoxygenase inhibitors based on 2-[(4,6-diphenethoxypyrimidin-2-yl)thio]hexanoic acid” (J Med Chem, 2011).
Active and inactive are the calls of the source. No cut-off for these calls is given here.

Key:
Prostaglandin E synthase = target: T1, Prostaglandin E synthase (Homo sapiens, UniProt O14684); test: Inhibition of mPGES-1 in human IL-1beta-stimulated A549 cell microsomes assessed as reduction of PGE2 formation from PGH2 after 15 mins by RP-HPLC analysis; design: species or system Microsome
T1 sequence (O14684 whole entry): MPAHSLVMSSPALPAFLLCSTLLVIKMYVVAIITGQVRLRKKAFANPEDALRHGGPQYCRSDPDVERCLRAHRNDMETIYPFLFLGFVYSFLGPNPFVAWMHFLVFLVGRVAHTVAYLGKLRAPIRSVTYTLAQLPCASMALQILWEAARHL
In short: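 A549 cells in DMEM with 2% FCS for 16 h, induced with IL-1β (1 ng/mL) for 72 h, homogenized. Microsomal pellet (174 000 × g) diluted in 0.1 M potassium phosphate pH 7.4 with 2.5 mM glutathione, given compound or DMSO for 15 min. PGH₂ added (20 μM final), 1 min at 4 °C, stopped with FeCl₂/citric acid. PGE₂ by SPE and RP-HPLC (UV 195 nm), 11β-PGE₂ internal standard. Tested up to 10 μM; IC₅₀ reported only above 50% inhibition at 10 μM.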

[1] = target: T2, Polyunsaturated fatty acid 5-lipoxygenase (Homo sapiens, UniProt P09917); test: Inhibition of 5-lipoxygenase-mediated 5(S)-H(p)ETE formation in fMLP-stimulated human PMNL incubated 10 mins prior to fMLP challenge
T2 sequence (P09917 whole entry): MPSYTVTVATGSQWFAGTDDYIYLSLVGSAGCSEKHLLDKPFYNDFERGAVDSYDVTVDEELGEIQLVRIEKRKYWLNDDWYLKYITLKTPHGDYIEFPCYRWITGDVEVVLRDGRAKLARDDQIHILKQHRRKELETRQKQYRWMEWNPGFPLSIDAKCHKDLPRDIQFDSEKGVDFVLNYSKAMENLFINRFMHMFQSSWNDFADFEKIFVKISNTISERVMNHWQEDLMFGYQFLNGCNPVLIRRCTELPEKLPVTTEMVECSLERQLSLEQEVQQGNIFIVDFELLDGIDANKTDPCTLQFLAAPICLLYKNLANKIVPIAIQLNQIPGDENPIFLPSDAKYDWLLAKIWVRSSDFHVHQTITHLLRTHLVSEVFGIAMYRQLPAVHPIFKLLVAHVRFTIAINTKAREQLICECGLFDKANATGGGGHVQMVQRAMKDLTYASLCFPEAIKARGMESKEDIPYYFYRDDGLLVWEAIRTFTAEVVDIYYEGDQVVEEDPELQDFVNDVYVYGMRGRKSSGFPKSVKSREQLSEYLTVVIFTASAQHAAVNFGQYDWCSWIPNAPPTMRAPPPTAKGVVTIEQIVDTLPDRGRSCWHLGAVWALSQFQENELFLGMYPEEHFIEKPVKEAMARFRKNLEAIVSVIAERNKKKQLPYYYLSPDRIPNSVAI

[2] = target: T2, Polyunsaturated fatty acid 5-lipoxygenase; test: Inhibition of 5-lipoxygenase in human PMNL S100 supernatant assessed as inhibition of enzyme product formation preincubated for 5 to 10 mins before arachidonic acid addition by HPLC analysis
In short: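 PMNL (5 × 10⁶/mL in PBS/1 mM EDTA) sonicated, centrifuged 100 000 × g for 1 h at 4 °C. S100 diluted in PBS/EDTA with 1 mM ATP, ±1 mM DTT, and preincubated with compound or 0.3% DMSO 5–10 min at 4 °C. Prewarmed 30 s at 37 °C, started with 2 mM CaCl₂ + 20 μM AA, 10 min at 37 °C, stopped with cold methanol, 5-LO products by HPLC.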

[3] = target: T3, Polyunsaturated fatty acid lipoxygenase ALOX15 (Homo sapiens) (UniProt P16050); test: Inhibition of 15-lipoxygenase in A23187-stimulated human PMNL assessed as reduction of 15(S)-H(P)ETE formation up to 10 uM preincubated 15 mins by RP-HPLC analysis in presence of exogenous arachidonic acid
T3 sequence (whole entry): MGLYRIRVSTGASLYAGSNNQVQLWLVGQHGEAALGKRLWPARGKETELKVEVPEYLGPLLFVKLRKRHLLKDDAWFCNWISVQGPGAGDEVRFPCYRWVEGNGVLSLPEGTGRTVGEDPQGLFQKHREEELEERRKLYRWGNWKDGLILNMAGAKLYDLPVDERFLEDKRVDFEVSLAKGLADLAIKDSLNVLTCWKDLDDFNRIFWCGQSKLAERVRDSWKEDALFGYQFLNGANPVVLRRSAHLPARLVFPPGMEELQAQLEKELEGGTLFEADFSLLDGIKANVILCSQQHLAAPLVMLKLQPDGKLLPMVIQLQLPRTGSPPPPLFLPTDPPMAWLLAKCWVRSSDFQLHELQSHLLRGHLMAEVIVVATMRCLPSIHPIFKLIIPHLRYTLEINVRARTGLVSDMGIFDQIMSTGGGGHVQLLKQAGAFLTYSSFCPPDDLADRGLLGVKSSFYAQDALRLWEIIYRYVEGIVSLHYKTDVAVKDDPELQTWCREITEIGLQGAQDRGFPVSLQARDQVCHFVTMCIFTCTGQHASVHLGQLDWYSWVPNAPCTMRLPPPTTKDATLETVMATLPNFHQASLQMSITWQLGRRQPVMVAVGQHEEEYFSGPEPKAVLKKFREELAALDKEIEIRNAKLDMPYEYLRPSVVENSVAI
In short: (§1)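 Freshly isolated human PMNL (5 × 10⁶/mL in PBS pH 7.4 with 1 mg/mL glucose and 1 mM CaCl₂) preincubated with compound 15 min at 37 °C, then stimulated with 2.5 μM A23187 plus exogenous AA for 10 min at 37 °C. Stopped with methanol, PGB₁ added as internal standard, extracted, HPLC: 15(S)-H(p)ETE taken as 15-LO product, 12(S)-H(p)ETE as 12-LO product (platelet-type 12-LO from PMNL-adherent platelets).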

[4] = target: T4, Polyunsaturated fatty acid lipoxygenase ALOX12 (Homo sapiens) (UniProt P18054); test: Inhibition of 12-lipoxygenase in A23187-stimulated human PMNL assessed as reduction of 12(S)-H(P)ETE formation up to 10 uM preincubated 15 mins by RP-HPLC analysis in presence of exogenous arachidonic acid; in short: as §1
T4 sequence (whole entry): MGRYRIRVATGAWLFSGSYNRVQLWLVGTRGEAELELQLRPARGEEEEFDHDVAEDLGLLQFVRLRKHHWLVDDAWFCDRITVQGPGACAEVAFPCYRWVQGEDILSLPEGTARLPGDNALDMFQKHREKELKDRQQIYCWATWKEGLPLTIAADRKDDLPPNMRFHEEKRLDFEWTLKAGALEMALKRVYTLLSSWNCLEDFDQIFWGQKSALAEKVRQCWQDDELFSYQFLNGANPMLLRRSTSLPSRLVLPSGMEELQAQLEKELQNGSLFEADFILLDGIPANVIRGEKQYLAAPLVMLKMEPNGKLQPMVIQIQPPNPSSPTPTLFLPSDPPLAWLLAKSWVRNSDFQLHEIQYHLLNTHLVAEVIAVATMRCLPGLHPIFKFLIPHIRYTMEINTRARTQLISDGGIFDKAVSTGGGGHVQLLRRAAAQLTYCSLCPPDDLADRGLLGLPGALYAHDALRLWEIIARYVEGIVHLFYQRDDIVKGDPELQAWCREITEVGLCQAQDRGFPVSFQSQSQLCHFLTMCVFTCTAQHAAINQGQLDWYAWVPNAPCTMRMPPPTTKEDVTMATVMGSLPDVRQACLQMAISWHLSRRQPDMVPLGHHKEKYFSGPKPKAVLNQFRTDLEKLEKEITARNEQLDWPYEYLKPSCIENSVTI

[5] = target: T2, Polyunsaturated fatty acid 5-lipoxygenase; test: Inhibition of human recombinant 5-lipoxygenase-mediated product formation from arachidonic acid after 5 to 10 mins by HPLC analysis
In short: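 Human 5-LO expressed in E. coli BL21 (pT3-5LO) at 37 °C, purified and used at once. Enzyme (0.5 μg/mL in PBS/EDTA with 1 mM ATP) preincubated with compound 5–10 min at 4 °C, prewarmed 30 s at 37 °C, started with 2 mM CaCl₂ + 20 μM AA (±1 μM 13(S)-HpODE), 10 min at 37 °C, stopped with cold methanol, products by HPLC.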

[6] = system: Radical scavenging activity; test: Antioxidant activity assessed as DPPH radical scavenging activity at 100 uM; assay type: functional
In short: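 Non-enzymatic radical scavenging test: reduction of 1,1-diphenyl-2-picrylhydrazyl (DPPH) measured with test compound up to 100 μM; ascorbic acid and L-cysteine run as reference reductants.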

CCCCCCC(Sc1nc(OCCc2ccccc2)cc(OCCc2ccccc2)n1)C(=O)O (configuration not stated)
IC50 (Prostaglandin E synthase): 2000 nM
IC50 [1]: 400 nM
IC50 [2]: 12500 nM
inhibition [3]: inactive
inhibition [4]: inactive
IC50 [5]: 2800 nM
Activity [6]: inactive
